Experimental data reported in ChEMBL document CHEMBL1156088, “Synthesis and biological activity of novel oxazolidinones” (2009).
≈ marks a conversion by molar mass, not a printed value.

What follows are compounds tested on Staphylococcus aureus (assay: Antibacterial activity against Staphylococcus aureus 15187 by NCCLS method).
Type: functional
Procedure, shortened: (§1)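 In vitro MIC determination by the NCCLS method against a panel of gram-positive bacteria. Two oxazolidinone reference standards were tested alongside.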
CC(=S)NC[C@H]1CN(c2ccc(N3CCN(Cc4ccc([N+](=O)[O-])o4)CC3)c(F)c2)C(=O)O1 was tested, and the MIC was 1 µg/mL (≈ 2.09 µM).
Compound CSC(=S)NC[C@H]1CN(c2ccc(N3CCN(Cc4ccc([N+](=O)[O-])o4)CC3)c(F)c2)C(=O)O1 has an MIC greater than 16 µg/mL.
Work on O=C(/C=C/c1ccccc1)NC[C@H]1CN(c2ccc(N3CCN(Cc4ccc([N+](=O)[O-])o4)CC3)c(F)c2)C(=O)O1 yielded an MIC greater than 16 µg/mL.
CCOC(=O)NC[C@H]1CN(c2ccc(N3CCN(Cc4ccc([N+](=O)[O-])o4)CC3)c(F)c2)C(=O)O1 showed an MIC greater than 16 µg/mL.
In the case of COCC(=O)NC[C@H]1CN(c2ccc(N3CCN(Cc4ccc([N+](=O)[O-])o4)CC3)c(F)c2)C(=O)O1, the MIC is reported as greater than 16 µg/mL.
In the case of O=CNC[C@H]1CN(c2ccc(N3CCN(Cc4ccc([N+](=O)[O-])o4)CC3)c(F)c2)C(=O)O1, the MIC is reported as 2 µg/mL (≈ 4.47 µM).
For CC(Cl)C(=O)NC[C@H]1CN(c2ccc(N3CCN(Cc4ccc([N+](=O)[O-])o4)CC3)c(F)c2)C(=O)O1 (stereo partly specified), the MIC was greater than 16 µg/mL.

What follows are compounds tested on Staphylococcus aureus (assay: Antibacterial activity against Staphylococcus aureus ATCC 25923 by NCCLS method).
Type: functional
Procedure, shortened: as §1
CC(=S)NC[C@H]1CN(c2ccc(N3CCN(Cc4ccc([N+](=O)[O-])o4)CC3)c(F)c2)C(=O)O1 showed an MIC of 1 µg/mL (≈ 2.09 µM).
CSC(=S)NC[C@H]1CN(c2ccc(N3CCN(Cc4ccc([N+](=O)[O-])o4)CC3)c(F)c2)C(=O)O1 showed an MIC greater than 16 µg/mL.
O=C(/C=C/c1ccccc1)NC[C@H]1CN(c2ccc(N3CCN(Cc4ccc([N+](=O)[O-])o4)CC3)c(F)c2)C(=O)O1 was tested, and the MIC was greater than 16 µg/mL.
CCOC(=O)NC[C@H]1CN(c2ccc(N3CCN(Cc4ccc([N+](=O)[O-])o4)CC3)c(F)c2)C(=O)O1 was tested, and the MIC was greater than 16 µg/mL.
For COCC(=O)NC[C@H]1CN(c2ccc(N3CCN(Cc4ccc([N+](=O)[O-])o4)CC3)c(F)c2)C(=O)O1, the MIC was greater than 16 µg/mL.
O=CNC[C@H]1CN(c2ccc(N3CCN(Cc4ccc([N+](=O)[O-])o4)CC3)c(F)c2)C(=O)O1 was tested, and the MIC was 4 µg/mL (≈ 8.94 µM).
With CC(Cl)C(=O)NC[C@H]1CN(c2ccc(N3CCN(Cc4ccc([N+](=O)[O-])o4)CC3)c(F)c2)C(=O)O1 (stereo partly specified) the MIC was greater than 16 µg/mL.

Each compound was assayed on Staphylococcus aureus (assay: Antibacterial activity against methicillin-resistant Staphylococcus aureus 562 by NCCLS method).
Type: functional
Procedure, shortened: (§2)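 In vitro MIC determined by the NCCLS method against a panel of gram-positive bacteria. Ranbezolid and linezolid were run alongside as reference standards.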
For CC(=S)NC[C@H]1CN(c2ccc(N3CCN(Cc4ccc([N+](=O)[O-])o4)CC3)c(F)c2)C(=O)O1, the MIC was 1 µg/mL (≈ 2.09 µM).
CSC(=S)NC[C@H]1CN(c2ccc(N3CCN(Cc4ccc([N+](=O)[O-])o4)CC3)c(F)c2)C(=O)O1 showed an MIC greater than 16 µg/mL.
O=C(/C=C/c1ccccc1)NC[C@H]1CN(c2ccc(N3CCN(Cc4ccc([N+](=O)[O-])o4)CC3)c(F)c2)C(=O)O1 was tested, and the MIC was greater than 16 µg/mL.
Compound CCOC(=O)NC[C@H]1CN(c2ccc(N3CCN(Cc4ccc([N+](=O)[O-])o4)CC3)c(F)c2)C(=O)O1 has an MIC greater than 16 µg/mL.
With COCC(=O)NC[C@H]1CN(c2ccc(N3CCN(Cc4ccc([N+](=O)[O-])o4)CC3)c(F)c2)C(=O)O1 the MIC was greater than 16 µg/mL.
For O=CNC[C@H]1CN(c2ccc(N3CCN(Cc4ccc([N+](=O)[O-])o4)CC3)c(F)c2)C(=O)O1, the MIC was 2 µg/mL (≈ 4.47 µM).
With CC(Cl)C(=O)NC[C@H]1CN(c2ccc(N3CCN(Cc4ccc([N+](=O)[O-])o4)CC3)c(F)c2)C(=O)O1 (stereo partly specified) the MIC was greater than 16 µg/mL.

What follows are compounds tested on Staphylococcus aureus (assay: Antibacterial activity against methicillin-resistant Staphylococcus aureus 33 by NCCLS method).
Type: functional
Procedure, shortened: as §2
Work on CC(=S)NC[C@H]1CN(c2ccc(N3CCN(Cc4ccc([N+](=O)[O-])o4)CC3)c(F)c2)C(=O)O1 yielded an MIC of 1 µg/mL (≈ 2.09 µM).
Work on CSC(=S)NC[C@H]1CN(c2ccc(N3CCN(Cc4ccc([N+](=O)[O-])o4)CC3)c(F)c2)C(=O)O1 yielded an MIC greater than 16 µg/mL.
Work on O=C(/C=C/c1ccccc1)NC[C@H]1CN(c2ccc(N3CCN(Cc4ccc([N+](=O)[O-])o4)CC3)c(F)c2)C(=O)O1 yielded an MIC greater than 16 µg/mL.
CCOC(=O)NC[C@H]1CN(c2ccc(N3CCN(Cc4ccc([N+](=O)[O-])o4)CC3)c(F)c2)C(=O)O1 was tested, and the MIC was greater than 16 µg/mL.
Work on COCC(=O)NC[C@H]1CN(c2ccc(N3CCN(Cc4ccc([N+](=O)[O-])o4)CC3)c(F)c2)C(=O)O1 yielded an MIC greater than 16 µg/mL.
O=CNC[C@H]1CN(c2ccc(N3CCN(Cc4ccc([N+](=O)[O-])o4)CC3)c(F)c2)C(=O)O1 showed an MIC of 2 µg/mL (≈ 4.47 µM).
CC(Cl)C(=O)NC[C@H]1CN(c2ccc(N3CCN(Cc4ccc([N+](=O)[O-])o4)CC3)c(F)c2)C(=O)O1 (stereo partly specified) was tested, and the MIC was greater than 16 µg/mL.

Each compound was assayed on Enterococcus faecalis (assay: Antibacterial activity against Enterococcus faecalis ATCC 29212 by NCCLS method).
Type: functional
Procedure, shortened: as §1
Compound CC(=S)NC[C@H]1CN(c2ccc(N3CCN(Cc4ccc([N+](=O)[O-])o4)CC3)c(F)c2)C(=O)O1 has an MIC of 1 µg/mL (≈ 2.09 µM).
CSC(=S)NC[C@H]1CN(c2ccc(N3CCN(Cc4ccc([N+](=O)[O-])o4)CC3)c(F)c2)C(=O)O1 showed an MIC greater than 16 µg/mL.
In the case of O=C(/C=C/c1ccccc1)NC[C@H]1CN(c2ccc(N3CCN(Cc4ccc([N+](=O)[O-])o4)CC3)c(F)c2)C(=O)O1, the MIC is reported as greater than 16 µg/mL.
In the case of CCOC(=O)NC[C@H]1CN(c2ccc(N3CCN(Cc4ccc([N+](=O)[O-])o4)CC3)c(F)c2)C(=O)O1, the MIC is reported as greater than 16 µg/mL.
With COCC(=O)NC[C@H]1CN(c2ccc(N3CCN(Cc4ccc([N+](=O)[O-])o4)CC3)c(F)c2)C(=O)O1 the MIC was greater than 16 µg/mL.
O=CNC[C@H]1CN(c2ccc(N3CCN(Cc4ccc([N+](=O)[O-])o4)CC3)c(F)c2)C(=O)O1 was tested, and the MIC was 2 µg/mL (≈ 4.47 µM).
CC(Cl)C(=O)NC[C@H]1CN(c2ccc(N3CCN(Cc4ccc([N+](=O)[O-])o4)CC3)c(F)c2)C(=O)O1 (stereo partly specified) showed an MIC greater than 16 µg/mL.

What follows are compounds tested on Enterococcus faecium (assay: Antibacterial activity against vancomycin-resistant Enterococcus faecium 6A by NCCLS method).
Type: functional
Procedure, shortened: as §2
In the case of CC(=S)NC[C@H]1CN(c2ccc(N3CCN(Cc4ccc([N+](=O)[O-])o4)CC3)c(F)c2)C(=O)O1, the MIC is reported as 1 µg/mL (≈ 2.09 µM).
Work on CSC(=S)NC[C@H]1CN(c2ccc(N3CCN(Cc4ccc([N+](=O)[O-])o4)CC3)c(F)c2)C(=O)O1 yielded an MIC greater than 16 µg/mL.
O=C(/C=C/c1ccccc1)NC[C@H]1CN(c2ccc(N3CCN(Cc4ccc([N+](=O)[O-])o4)CC3)c(F)c2)C(=O)O1 showed an MIC greater than 16 µg/mL.
Work on CCOC(=O)NC[C@H]1CN(c2ccc(N3CCN(Cc4ccc([N+](=O)[O-])o4)CC3)c(F)c2)C(=O)O1 yielded an MIC greater than 16 µg/mL.
With COCC(=O)NC[C@H]1CN(c2ccc(N3CCN(Cc4ccc([N+](=O)[O-])o4)CC3)c(F)c2)C(=O)O1 the MIC was greater than 16 µg/mL.
Work on O=CNC[C@H]1CN(c2ccc(N3CCN(Cc4ccc([N+](=O)[O-])o4)CC3)c(F)c2)C(=O)O1 yielded an MIC of 4 µg/mL (≈ 8.94 µM).
CC(Cl)C(=O)NC[C@H]1CN(c2ccc(N3CCN(Cc4ccc([N+](=O)[O-])o4)CC3)c(F)c2)C(=O)O1 (stereo partly specified) showed an MIC greater than 16 µg/mL.

The compounds below were run on Streptococcus pyogenes (assay: Antibacterial activity against Streptococcus pyogenes ATCC 19615 by NCCLS method).
Type: functional
Procedure, shortened: as §1
Work on CC(=S)NC[C@H]1CN(c2ccc(N3CCN(Cc4ccc([N+](=O)[O-])o4)CC3)c(F)c2)C(=O)O1 yielded an MIC of 0.5 µg/mL (≈ 1.05 µM).
CSC(=S)NC[C@H]1CN(c2ccc(N3CCN(Cc4ccc([N+](=O)[O-])o4)CC3)c(F)c2)C(=O)O1 showed an MIC greater than 16 µg/mL.
Compound O=C(/C=C/c1ccccc1)NC[C@H]1CN(c2ccc(N3CCN(Cc4ccc([N+](=O)[O-])o4)CC3)c(F)c2)C(=O)O1 has an MIC greater than 16 µg/mL.
Work on CCOC(=O)NC[C@H]1CN(c2ccc(N3CCN(Cc4ccc([N+](=O)[O-])o4)CC3)c(F)c2)C(=O)O1 yielded an MIC greater than 16 µg/mL.
With COCC(=O)NC[C@H]1CN(c2ccc(N3CCN(Cc4ccc([N+](=O)[O-])o4)CC3)c(F)c2)C(=O)O1 the MIC was greater than 16 µg/mL.
With O=CNC[C@H]1CN(c2ccc(N3CCN(Cc4ccc([N+](=O)[O-])o4)CC3)c(F)c2)C(=O)O1 the MIC was 0.5 µg/mL (≈ 1.12 µM).
CC(Cl)C(=O)NC[C@H]1CN(c2ccc(N3CCN(Cc4ccc([N+](=O)[O-])o4)CC3)c(F)c2)C(=O)O1 (stereo partly specified) was tested, and the MIC was greater than 16 µg/mL.

These compounds were tested on Streptococcus pneumoniae (assay: Antibacterial activity against Streptococcus pneumoniae ATCC 6303 by NCCLS method).
Type: functional
Procedure, shortened: as §1
CC(=S)NC[C@H]1CN(c2ccc(N3CCN(Cc4ccc([N+](=O)[O-])o4)CC3)c(F)c2)C(=O)O1 was tested, and the MIC was 0.25 µg/mL (≈ 0.524 µM).
Compound CSC(=S)NC[C@H]1CN(c2ccc(N3CCN(Cc4ccc([N+](=O)[O-])o4)CC3)c(F)c2)C(=O)O1 has an MIC greater than 16 µg/mL.
For O=C(/C=C/c1ccccc1)NC[C@H]1CN(c2ccc(N3CCN(Cc4ccc([N+](=O)[O-])o4)CC3)c(F)c2)C(=O)O1, the MIC was greater than 16 µg/mL.
For CCOC(=O)NC[C@H]1CN(c2ccc(N3CCN(Cc4ccc([N+](=O)[O-])o4)CC3)c(F)c2)C(=O)O1, the MIC was greater than 16 µg/mL.
In the case of COCC(=O)NC[C@H]1CN(c2ccc(N3CCN(Cc4ccc([N+](=O)[O-])o4)CC3)c(F)c2)C(=O)O1, the MIC is reported as greater than 16 µg/mL.
With O=CNC[C@H]1CN(c2ccc(N3CCN(Cc4ccc([N+](=O)[O-])o4)CC3)c(F)c2)C(=O)O1 the MIC was 1 µg/mL (≈ 2.24 µM).
CC(Cl)C(=O)NC[C@H]1CN(c2ccc(N3CCN(Cc4ccc([N+](=O)[O-])o4)CC3)c(F)c2)C(=O)O1 (stereo partly specified) gave an MIC greater than 16 µg/mL.
